Test results as given in article PMC7950731 (Cell reports, 2019).

Columns and labels:
Assay in all cases: TR-FRET of indisulam-induced ternary complex
Format in all cases: binding
DCAF15 = DCAF15 (Homo sapiens, UniProt Q14498+Q66K64)
Method in brief: (§1)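 Purified His-DCAF15–DDB1–DDA1 (SF9 co-expression) and RBM39 aa 250–330-3xFLAG (E. coli, His tag TEV-cleaved), each 0.1 μM final, with 1 nM Eu-anti-6xHis donor and 5 ng/μL anti-FLAG-XL665 acceptor. Test compound titrated, 5 min at room temperature. Excitation 360 nm; 665/620 nm ratio. Run in triplicate; EC50 from four-parameter fit.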

RBM39 = RBM39 (Homo sapiens, UniProt Q14498+Q66K64)
Method in brief: as §1

RBM23 = RBM23 (Homo sapiens, UniProt Q66K64+Q86U06)

EC50 (DCAF15): 2270 nM
EC50 (RBM39): 2270 nM
EC50 (RBM23): 2580 nM
SMILES: NS(=O)(=O)c1ccc(S(=O)(=O)Nc2cccc3c(Cl)c[nH]c23)cc1 [indisulam]
